Test results taken from ChEMBL document CHEMBL1177836, “New quinoxaline 1, 4-di-N-oxides: anticancer and hypoxia-selective therapeutic agents” (Eur J Med Chem, 2010).
Converted amounts (≈) assume the structure as drawn.

Experiments:
[1] = Cytotoxicity against mouse EAC cells in aerobic condition assessed as cell viability at 100 ug/ml after 2 hrs by trypan blue exclusion assay; type: functional; conditions: Ehrlich, read-out: Activity
Method in brief: (§1)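 EAC cells aspirated from ascitic fluid of pre-inoculated female Swiss albino mice, suspended at 2.5×10⁶ cells/ml. Compounds freshly diluted in DMSO, 0.1 ml added per tube. Parallel aerobic and anaerobic tube sets; anaerobic tubes gassed with N₂ throughout. Incubation 2 h, then centrifugation. Trypan blue exclusion with haemocytometer counts; % viability = unstained cells/total cells × 100. DMSO-only negative control.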

[2] = Cytotoxicity against mouse EAC cells in hypoxic condition assessed as cell viability at 100 ug/ml after 2 hrs by trypan blue exclusion assay; type: functional; conditions: Ehrlich, read-out: Activity; method in brief: as §1
[3] = Cytotoxicity against mouse EAC cells in aerobic condition assessed as cell viability at 50 ug/ml after 2 hrs by trypan blue exclusion assay; type: functional; conditions: Ehrlich, read-out: Activity; method in brief: as §1
Ehrlich = test: Cytotoxicity against mouse EAC cells in hypoxic condition assessed as concentration required for 1% cell survival
[4] = Cytotoxicity against mouse EAC cells in hypoxic condition assessed as cell viability at 10 ug/ml after 2 hrs by trypan blue exclusion assay; type: functional; conditions: Ehrlich, read-out: Activity; method in brief: as §1
[5] = Cytotoxicity against mouse EAC cells in aerobic condition assessed as cell viability at 1 ug/ml after 2 hrs by trypan blue exclusion assay; type: functional; conditions: Ehrlich, read-out: Activity; method in brief: as §1
[6] = Cytotoxicity against mouse EAC cells in hypoxic condition assessed as cell viability at 1 ug/ml after 2 hrs by trypan blue exclusion assay; type: functional; conditions: Ehrlich, read-out: Activity; method in brief: as §1
[7] = Cytotoxicity against mouse EAC cells in aerobic condition assessed as cell viability at 10 ug/ml after 2 hrs by trypan blue exclusion assay; type: functional; conditions: Ehrlich, read-out: Activity; method in brief: as §1
HepG2 = test: Growth inhibition of human HepG2 cells after 48 hrs by SRB assay; type: functional, cell-based; conditions: HepG2, 48 h
Method in brief: (§2)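 Cells plated at 10⁴ per well and allowed 24 h to attach. Compounds dissolved in DMSO were added at 0.1, 2.5, 5 and 10 µg/ml and incubated 48 h at 37 °C under 5% CO₂. Cells were then fixed, washed and stained with sulforhodamine B, and colour intensity was read on an ELISA reader.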

[8] = Ratio of IC50 for mouse EAC cells in aerobic condition to IC50 for mouse EAC cells in hypoxic condition
U-251 = test: Growth inhibition of human U251 cells after 48 hrs by SRB assay; type: functional, cell-based; conditions: U-251, 48 h; method in brief: as §2
[9] = Cytotoxicity against mouse EAC cells in hypoxic condition by trypan blue exclusion assay; type: functional, cell-based; conditions: Ehrlich
Method in brief: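 EAC suspension (2.5×10⁶ cells/ml, from ascitic fluid of pre-inoculated female Swiss albino mice) exposed 2 h to DMSO-dissolved compounds over 1–100 µg/ml, in air or under continuous N₂. Viability by trypan blue exclusion, haemocytometer counts. IC50 taken as the concentration causing 50% mortality in net cell numbers.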

[10] = Cytotoxicity against mouse EAC cells in hypoxic condition assessed as cell viability at 25 ug/ml after 2 hrs by trypan blue exclusion assay; type: functional; conditions: Ehrlich, read-out: Activity; method in brief: as §1
[11] = Cytotoxicity against mouse EAC cells in hypoxic condition assessed as cell viability at 50 ug/ml after 2 hrs by trypan blue exclusion assay; type: functional; conditions: Ehrlich, read-out: Activity; method in brief: as §1
[12] = Cytotoxicity against mouse EAC cells in aerobic condition assessed as cell viability at 25 ug/ml after 2 hrs by trypan blue exclusion assay; type: functional; conditions: Ehrlich, read-out: Activity; method in brief: as §1
[13] = Cytotoxicity against mouse EAC cells in hypoxic condition assessed as cell viability at 5 ug/ml after 2 hrs by trypan blue exclusion assay; type: functional; conditions: Ehrlich, read-out: Activity; method in brief: as §1
[14] = Cytotoxicity against mouse EAC cells in aerobic condition by trypan blue exclusion assay; type: functional, cell-based; conditions: Ehrlich; method in brief: as §1
[15] = Cytotoxicity against mouse EAC cells in aerobic condition assessed as cell viability at 5 ug/ml after 2 hrs by trypan blue exclusion assay; type: functional; conditions: Ehrlich, read-out: Activity; method in brief: as §1

Row | SMILES | viability at 100 µg/mL [1] [%] | viability at 100 µg/mL [2] [%] | viability at 50 µg/mL [3] [%] | Potency (Ehrlich) [µg/mL] | viability at 10 µg/mL [4] [%] | viability at 1 µg/mL [5] [%] | viability at 1 µg/mL [6] [%] | viability at 10 µg/mL [7] [%] | IC50 (HepG2) [µg/mL] | HCR (IC50 air/IC50 hypoxia ratio) [8] | IC50 (U-251) [µg/mL] | IC50 [9] [µg/mL] | viability at 25 µg/mL [10] [%] | viability at 50 µg/mL [11] [%] | viability at 25 µg/mL [12] [%] | viability at 5 µg/mL [13] [%] | IC50 [14] [µg/mL] | viability at 5 µg/mL [15] [%]
1 | CCOc1ccc(/N=C/c2c(-c3ccccc3)[n+]([O-])c3ccc(OC)cc3[n+]2[O-])cc1 | 84.1 | 30.5 | 91.1 | > 100 | 92.9 | 99.3 | 99.3 | 95.4 | 0.77 (≈ 1.85 µM) | > 1.4 | > 10 | 70 (≈ 168 µM) | 84.4 | 64.9 | 92.3 | 97 | > 100 | 99
2 | CCOc1ccc(NCc2nc3cc(OC)ccc3[n+]([O-])c2-c2ccccc2)cc1 | 85 | 80.7 | 93.3 | > 100 | 98 | 100 | 100 | 96.3 | 4.95 (≈ 12.3 µM) | > 1 | > 10 | > 100 | 95 | 87 | 97.6 | 99 | > 100 | 98.6
3 | COc1ccc(NC(=O)Nc2c(C)[n+]([O-])c3ccc(OC)cc3[n+]2[O-])cc1 |  |  |  |  |  |  |  |  | 6 (≈ 16.2 µM) |  | > 10 |  |  |  |  |  |  | 
4 | Cc1c(NC(=O)OC(C)C)[n+]([O-])c2cc(Cl)ccc2[n+]1[O-] | 92 | 90.6 | 96.4 |  | 97.3 | 100 | 100 | 98.3 | > 10 |  | > 10 |  | 96 | 96.3 | 97 | 98.3 |  | 98.8
5 | COc1ccc2c(c1)[n+]([O-])c(NC(=O)OC(C)C)c(C)[n+]2[O-] | 87.7 | 63.2 | 92.6 | > 100 | 90.4 | 100 | 94.8 | 99 | 6 (≈ 19.5 µM) | > 1 | > 10 | > 100 | 82.3 | 76.2 | 97 | 91.9 | > 100 | 99
6 | Cc1c(C(=O)N=[N+]=[N-])[n+]([O-])c2cc(Cl)ccc2[n+]1[O-] | 81.8 | 59.1 | 91.2 | > 100 | 88.3 | 100 | 99.3 | 98 |  | > 1 |  | > 100 | 84.2 | 70.3 | 98 | 92.6 | > 100 | 98
7 | COc1ccc(NC(=O)Nc2c(C)[n+]([O-])c3ccc(Cl)cc3[n+]2[O-])cc1 | 54.6 | 5.3 | 73.3 | > 100 | 50.2 | 99.6 | 86.7 | 83 | 0.5 (≈ 1.33 µM) | 10 | > 10 | 10 (≈ 26.7 µM) | 24.2 | 10.3 | 79.2 | 73.3 | 100 (≈ 267 µM) | 98
8 | COc1ccc2c(c1)[n+]([O-])c(C(=O)N=[N+]=[N-])c(C)[n+]2[O-] | 56 | 1.3 | 77.9 | 90 (≈ 327 µM) | 58.3 | 94.5 | 94.5 | 83.9 | 3.61 (≈ 13.1 µM) | > 8 | > 10 | 12.5 (≈ 45.4 µM) | 11.3 | 6.2 | 80.7 | 81.1 | > 100 | 99
9 | N#Cc1c(N)[n+]([O-])c2ccc(Cl)cc2[n+]1[O-] | 94 | 5 | 94.3 | > 100 | 71.3 | 100 | 94 | 97.3 |  | > 7.4 |  | 13.5 (≈ 57.1 µM) | 65.1 | 43.5 | 95 | 87.8 | > 100 | 98.8
10 | Nc1n[n+]([O-])c2ccccc2[n+]1[O-] [TIRAPAZAMINE] |  |  |  |  |  |  |  |  | 56.6 (≈ 318 µM) |  | 71.2 (≈ 400 µM) |  |  |  |  |  |  | 
